# Test results taken from ChEMBL document CHEMBL3351628, “2,4,5-Trisubstituted thiazole derivatives: a novel and potent class of non-nucleoside inhibitors of wild type and mutant HIV-1 reverse transcriptase” (Eur J Med Chem, 2014).
# pIC50: −log10 of the molar value.
# How the values were obtained:
# [1] = Retention time of the compound by HPLC analysis; assay type: physicochemical
# [2] = test system: Human immunodeficiency virus 1; assay: Antiviral activity against wild type HIV1 infected in HEK293T cells transfected with plasmid VSV-G/pNL4-3.luc.R-E- assessed as inhibition of viral replication after 48 hrs by luciferase reporter gene assay; assay type: functional, organism-based, HEK-293T; details: Human immunodeficiency virus 1, HEK-293T, 48 h; read-out: IC50
# Summary of the method: (§1)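 VSV-G-pseudotyped single-cycle virus: VSVG plasmid plus env-deficient pNL4-3.luc.R⁻E⁻ vector (wild type or RT-mutant) co-transfected into HEK 293T by calcium phosphate. Medium changed at 16 h, supernatant collected 48 h post-transfection, normalised by p24 ELISA to 0.2 ng p24/mL. HEK 293T targets seeded a day ahead; compound added 15 min before virus. Cells lysed 48 h post-infection, luciferase read. IC50 from dose–infectivity curves.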
# [3] = test system: HEK-293T; assay: Cytotoxicity against HEK293T cells at 10 uM after 48 hrs; assay type: cell-based; details: human
# Summary of the method: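 HEK 293T cells incubated 48 h with compound at final 10 μM under the antiviral culture conditions, without virus. Viability read with a cell proliferation assay kit.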
# [4] = test system: Human immunodeficiency virus 1; assay: Antiviral activity against HIV1 infected in 293T cells assessed as time of 50% failure; assay type: functional
# [5] = test system: Human immunodeficiency virus 1; assay: Antiviral activity against HIV1 harboring reverse transcriptase K103N/P225H double mutant infected in HEK293T cells transfected with plasmid VSV-G/pNL4-3.luc.R-E- assessed as inhibition of viral replication after 48 hrs by luciferase reporter gene assay; assay type: functional, organism-based, HEK-293T; details: hek-293t; summary of the method: as §1
# [6] = test system: Human immunodeficiency virus 1; assay: Antiviral activity against HIV1 harboring reverse transcriptase K103N/P225H double mutant infected in HEK293T cells transfected with plasmid VSV-G/pNL4-3.luc.R-E- assessed as inhibition of viral replication after 48 hrs by luciferase reporter gene assay relative HIV1; assay type: functional, HEK-293T
# [7] = test system: Human immunodeficiency virus 1; assay: Antiviral activity against HIV1 harboring reverse transcriptase K103N/G190A double mutant infected in HEK293T cells transfected with plasmid VSV-G/pNL4-3.luc.R-E- assessed as inhibition of viral replication after 48 hrs by luciferase reporter gene assay; assay type: functional, organism-based, HEK-293T; summary of the method: as §1
# [8] = test system: Human immunodeficiency virus 1; assay: Antiviral activity against HIV1 harboring reverse transcriptase K103N/G190A double mutant infected in HEK293T cells transfected with plasmid VSV-G/pNL4-3.luc.R-E- assessed as inhibition of viral replication after 48 hrs by luciferase reporter gene assay relative HIV1; assay type: functional, HEK-293T
# [9] = test system: Human immunodeficiency virus 1; assay: Antiviral activity against HIV1 harboring reverse transcriptase K103N/V108I double mutant infected in HEK293T cells transfected with plasmid VSV-G/pNL4-3.luc.R-E- assessed as inhibition of viral replication after 48 hrs by luciferase reporter gene assay; assay type: functional, organism-based, HEK-293T; details: hek-293t; summary of the method: as §1
# [10] = test system: Human immunodeficiency virus 1; assay: Antiviral activity against HIV1 harboring reverse transcriptase K103N/V108I double mutant infected in HEK293T cells transfected with plasmid VSV-G/pNL4-3.luc.R-E- assessed as inhibition of viral replication after 48 hrs by luciferase reporter gene assay relative HIV1; assay type: functional, HEK-293T
# [11] = test system: Human immunodeficiency virus 1; assay: Antiviral activity against HIV1 harboring reverse transcriptase K103N mutant infected in HEK293T cells transfected with plasmid VSV-G/pNL4-3.luc.R-E- assessed as inhibition of viral replication after 48 hrs by luciferase reporter gene assay; assay type: functional, organism-based, HEK-293T; summary of the method: as §1
# [12] = test system: Human immunodeficiency virus 1; assay: Antiviral activity against HIV1 harboring reverse transcriptase K103N mutant infected in HEK293T cells transfected with plasmid VSV-G/pNL4-3.luc.R-E- assessed as inhibition of viral replication after 48 hrs by luciferase reporter gene assay relative HIV1; assay type: functional, HEK-293T
# [13] = test system: Human immunodeficiency virus 1; assay: Antiviral activity against HIV1 harboring reverse transcriptase Y181C mutant infected in HEK293T cells transfected with plasmid VSV-G/pNL4-3.luc.R-E- assessed as inhibition of viral replication after 48 hrs by luciferase reporter gene assay; assay type: functional, organism-based, HEK-293T; summary of the method: as §1
# [14] = test system: Human immunodeficiency virus 1; assay: Antiviral activity against HIV1 harboring reverse transcriptase Y181C mutant infected in HEK293T cells transfected with plasmid VSV-G/pNL4-3.luc.R-E- assessed as inhibition of viral replication after 48 hrs by luciferase reporter gene assay relative HIV1; assay type: functional, HEK-293T
# [15] = test system: Human immunodeficiency virus 1; assay: Antiviral activity against HIV1 harboring reverse transcriptase […]/K103N double mutant infected in HEK293T cells transfected with plasmid VSV-G/pNL4-3.luc.R-E- assessed as inhibition of viral replication after 48 hrs by luciferase reporter gene assay; assay type: functional, organism-based, HEK-293T; summary of the method: as §1
# [16] = test system: Human immunodeficiency virus 1; assay: Antiviral activity against HIV1 harboring reverse transcriptase […]/K103N double mutant infected in HEK293T cells transfected with plasmid VSV-G/pNL4-3.luc.R-E- assessed as inhibition of viral replication after 48 hrs by luciferase reporter gene assay relative HIV1; assay type: functional, HEK-293T
# [17] = test system: Human immunodeficiency virus 1; assay: Antiviral activity against HIV1 harboring reverse transcriptase Y188L mutant infected in HEK293T cells transfected with plasmid VSV-G/pNL4-3.luc.R-E- assessed as inhibition of viral replication after 48 hrs by luciferase reporter gene assay; assay type: functional, organism-based, HEK-293T; summary of the method: as §1
# [18] = test system: Human immunodeficiency virus 1; assay: Antiviral activity against HIV1 harboring reverse transcriptase Y188L mutant infected in HEK293T cells transfected with plasmid VSV-G/pNL4-3.luc.R-E- assessed as inhibition of viral replication after 48 hrs by luciferase reporter gene assay relative HIV1; assay type: functional, HEK-293T
# [19] = Human immunodeficiency virus 1, HEK-293T, 48 h
Structure (SMILES),Retention_time [1],pIC50 [2],Activity [3],other results
COc1ccc(CNc2nc(-c3ccc(OC)cc3)c(Cc3ccccc3)s2)cc1,29.14 min,6.51,Non-toxic,–
COc1ccc(-c2nc(NCc3cc(OC)c(OC)c(OC)c3)sc2Cc2ccccc2)cc1,17.16 min,< 5.00,Non-toxic,–
COc1ccc(-c2nc(/N=C/c3ccc(F)cc3)sc2Cc2ccccc2)cc1,14.58 min,< 5.00,Non-toxic,–
COc1ccc(-c2nc(NCc3ccc([N+](=O)[O-])cc3)sc2Cc2ccccc2)cc1,28.54 min,6.10,Non-toxic,–
COc1ccc(-c2nc(NCc3ccco3)sc2Cc2ccccc2)cc1,19.65 min,6.00,Non-toxic,–
COc1ccc(CNc2nc(-c3ccco3)c(Cc3ccccc3)s2)cc1,19.97 min,6.15,Non-toxic,–
COc1ccc(CCNc2nc(-c3ccc(OC)cc3)c(Cc3ccccc3)s2)cc1,36.91 min,< 5.00,Non-toxic,–
Cc1cn([C@H]2C[C@H](N=[N+]=[N-])[C@@H](CO)O2)c(=O)[nH]c1=O [ZIDOVUDINE],–,–,–,Time [4]: 7.7 h
COc1ccc(CNc2nc(-c3ccc(Cl)cc3Cl)c(Cc3ccccc3)s2)cc1,53.29 min,6.85,Non-toxic,–
COc1ccc(Nc2nc(-c3ccccc3)c(Cc3ccccc3OC)s2)cc1,3.18 min,< 5.00,Non-toxic,–
COc1ccc(CNc2nc(-c3ccc(OC)cc3)c(Cc3ccc(F)cc3)s2)cc1,29.46 min,< 5.00,Non-toxic,–
COc1ccc(CNc2nc(-c3ccc(OC)cc3)c(C)s2)cc1,13.3 min,5.02,Non-toxic,–
COc1ccc(CNc2nc(-c3ccccc3)c(Cc3ccc(C#N)cc3)s2)cc1,17.21 min,5.32,Non-toxic,–
COc1ccc(-c2nc(NCc3cccnc3)sc2Cc2ccccc2)cc1,10.25 min,5.33,Non-toxic,–
Cc1ccnc2c1NC(=O)c1cccnc1N2C1CC1 [NEVIRAPINE],–,7.51,Non-toxic,"pIC50 [5]: 5.26; fold change (FC) [6]: 177; pIC50 [7, 19]: < 5.00; fold change (FC) [8]: >322; pIC50 [9]: 5.55; fold change (FC) [10]: 90; Time [4]: 8.3 h; pIC50 ([11]; hek-293t): 4.79; fold change (FC) [12]: 519; pIC50 ([13]; hek-293t): 4.18; fold change (FC) [14]: 2152; pIC50 [15, 19]: 5.30; fold change (FC) [16]: 161; pIC50 [17, 19]: < 5.00; fold change (FC) [18]: >322"
COc1ccc(CNc2nc(-c3ccccc3)c(Cc3ccccc3)s2)cc1,28.38 min,6.74,Non-toxic,–
CCN(CC)c1nc(-c2ccc(O)cc2)c(Cc2ccccc2)s1,19.11 min,5.36,Non-toxic,–
CCN(CC)c1nc(-c2ccc(OC)cc2)c(Cc2ccccc2)s1,29.77 min,5.64,Non-toxic,–
COc1ccc(-c2nc(NCc3ccc(O)cc3)sc2Cc2ccccc2)cc1,16.52 min,6.19,Non-toxic,"pIC50 [11, 19]: 5.08; fold change (FC) [12]: 13; pIC50 [13, 19]: 5.18; fold change (FC) [14]: 10"

Structure (SMILES),Retention_time [1],pIC50 [2],Activity [3],other results
COc1ccc(-c2nc(NCc3ccc(N(C)C)cc3)sc2Cc2ccccc2)cc1,33.97 min,6.06,Non-toxic,"pIC50 [11, 19]: 4.18; fold change (FC) [12]: 76; pIC50 [13, 19]: 4.15; fold change (FC) [14]: 82"
Cc1nnc(C(=O)NC(C)(C)c2nc(C(=O)NCc3ccc(F)cc3)c(O)c(=O)n2C)o1 [RALTEGRAVIR],–,–,–,Time [4]: 12 h
COc1ccc(CN(C)c2nc(-c3ccc(OC)cc3)c(Cc3ccccc3)s2)cc1,47.61 min,6.43,Non-toxic,–
COc1ccc(-c2nc(NCc3ccc(F)cc3)sc2Cc2ccccc2)cc1,29.67 min,6.18,Non-toxic,–
COc1ccc(-c2nc(NCc3ccc(C#N)cc3)sc2Cc2ccccc2)cc1,20.01 min,6.35,Non-toxic,–
COc1ccc(-c2nc(NCc3cccc([N+](=O)[O-])c3)sc2Cc2ccccc2)cc1,27.61 min,5.83,Non-toxic,–
COc1ccc(-c2nc(NCc3cc([N+](=O)[O-])ccc3O)sc2Cc2ccccc2)cc1,45.27 min,5.28,Non-toxic,–
COc1ccc(-c2nc(NCc3cccc(OC)c3)sc2Cc2ccccc2)cc1,27.45 min,6.09,Non-toxic,–
COc1ccc(CNc2nc(-c3cc(OC)ccc3OC)c(Cc3ccccc3)s2)cc1,18.55 min,5.21,Non-toxic,–
COc1ccc(-c2nc(NCc3ccc(O)c(OC)c3)sc2Cc2ccccc2)cc1,14.86 min,6.48,Non-toxic,–
O=C1Nc2ccc(Cl)cc2[C@@](C#CC2CC2)(C(F)(F)F)O1 [EFAVIRENZ],–,9.08,Non-toxic,pIC50 [5]: 6.80; fold change (FC) [6]: 154; pIC50 ([7]; hek-293t): 7.25; fold change (FC) [8]: 538; pIC50 [9]: 7.08; fold change (FC) [10]: 79.8; Time [4]: 8.8 h; pIC50 ([11]; hek-293t): 7.23; fold change (FC) [12]: 56; pIC50 ([13]; hek-293t): 8.25; fold change (FC) [14]: 5.4; pIC50 ([15]; hek-293t): 5.60; fold change (FC) [16]: 2394; pIC50 ([17]; hek-293t): 6.32; fold change (FC) [18]: 461.5
COc1ccc(-c2nc(NCc3ccccc3)sc2Cc2ccccc2)cc1,28.1 min,6.19,Non-toxic,–
COc1ccc(-c2nc(NCc3ccccc3OC)sc2Cc2ccccc2)cc1,34.78 min,5.16,Non-toxic,–
COc1ccc(CNc2nc(-c3ccc(OC)cc3)c(Cc3ccc(OC)cc3)s2)cc1,26.12 min,< 5.00,Non-toxic,–
COc1ccc(CNc2nc(-c3ccc(F)cc3)c(Cc3ccccc3)s2)cc1,33.02 min,5.92,Non-toxic,–
COc1ccc(-c2nc(NCc3c(Cl)cccc3Cl)sc2Cc2ccccc2)cc1,7.67 min,5.14,Non-toxic,–
COc1ccc(CNc2nc(-c3ccc(OC)cc3)c(Cc3ccc([N+](=O)[O-])cc3)s2)cc1,26.68 min,< 5.00,Non-toxic,–
COc1ccc(CNc2nc(-c3ccccc3)c(Cc3ccccc3OC)s2)cc1,27.75 min,6.89,Non-toxic,–
COc1ccc(-c2nc(NCc3ccc4ccccc4c3)sc2Cc2ccccc2)cc1,72.49 min,6.02,Non-toxic,–
